We go through two compounds from ChEMBL document CHEMBL1153032, “Benzhydrylquinazolinediones: novel cytosolic phospholipase A2alpha inhibitors with improved physicochemical properties” (Bioorg Med Chem, 2009).

Series [1] in a line: Lipophilicity, log D at pH 7.4. The note with it: buffer. The series is classed as physicochemical.
A short description of series [2]: Aqueous solubility after 18 hrs at pH 7.4. The series is classed as physicochemical. In outline: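 Compound taken as 8 mg/mL DMSO stock; 13 µL added to 1.0 mL pH 7.4 buffer, mixed, left to settle 18 h at room temperature. Mixture filtered (0.2 µm), filtrate concentration read by UV plate reader. Solubility derived against a single-point standard.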
Series [3] relates to MC9. Put plainly: Inhibition of PGF2alpha production in arachidonic acid-stimulated mouse MC9 cells at 5 uM treated 15 mins before arachidonic acid challenge measured after 4 mins. Format: functional.
Series [4] can be described thus: Inhibition of cytosolic phospholipase A2alpha by GLU micelle assay.
The nature of series [5]: Permeability in buffer of pH 7.4 by PAMPA. Format: ADME. The following applies: read-out: permeability. In outline: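 PAMPA: 5 mg/mL DMSO stock diluted 200-fold in pH 7.4 universal buffer (25 µg/mL) and placed in donor wells. Filter membrane coated with phosphatidylcholine in dodecane (20 mg/mL); acceptor holds pH 7.4 buffer. Sandwich left 18 h at rt. Donor, acceptor and reference concentrations read by UV. Effective permeability (Pe) calculated; triplicate runs averaged. Verapamil and theophylline run as QC standards.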

Series [6] deals with MC9. The experiment in a line: Inhibition of LTB4 production in DNP-BSA-stimulated mouse MC9 cells at 5 uM treated 15 mins before DNP-BSA challenge measured after 4 mins. Format: functional.
Series [7] has as its system MC9. The experiment in a line: Inhibition of PGF2alpha production in DNP-BSA-stimulated mouse MC9 cells at 5 uM treated 15 mins before DNP-BSA challenge measured after 4 mins. Format: functional.
The next series has as its system Blood. The experiment in a line: Inhibition of TXB2 production in calcium ionophore A-23187-stimulated Sprague-Dawley rat whole blood after 10 mins. The series is classed as functional, tissue-based.

The structures appear in SMILES notation. pIC50: −log10 of the molar value. Values after ≈ are worked out from the molar mass of the structure shown.

Take `O=C(O)c1ccc(OC/C=C/Cn2c(=O)n(C(c3ccccc3)c3ccccc3)c(=O)c3ccc(-n4cncn4)cc32)cc1`: the log distribution coefficient (logD) in series [1] turned out to be 1.4. The compound also gave a solubility at 18 h in series [2] greater than 100 µg/mL. Besides, the inhibition at 5 µM in the series on MC9 [3] was -28%; with MC9 [6] it was 100%; with MC9 [7] it was 102%. For the same compound, the pIC50 in series [4] is 5.96; in the series on Blood it was 4.96. For the same compound, the Papp in series [5] is 1.6 ×10⁻⁶ cm/s.
In series [1], `O=C(O)c1ccc(OC/C=C/Cn2c(=O)n(C(c3ccccc3)c3ccccc3)c(=O)c3ccc([N+](=O)[O-])cc32)cc1` showed a pH-dependent lipophilicity (logD) of 2.4. This compound also came in with a solubility at 18 h in series [2] of 34 µg/mL (≈ 60.3 µM). For the same compound, the inhibition at 5 µM in the series with MC9 [3] was -12%; in the series on MC9 [6], 97%; in the series on MC9 [7], 30%. The values for the pIC50 (in series [4]; in the series on Blood) were 6.00 and 4.89, respectively. In addition, the Papp in series [5] worked out at 2.6 ×10⁻⁶ cm/s.
